Assay outcomes deposited in PubChem by several laboratories.
Only some compounds are listed: those with a hit (about 2.6% of all), similar ones and a draw of the others.
GRK2 inh – blocks RNA aptamer binding to human GRK2 | bead flow cytometry, FAM-aptamer displacement from GRK2 | inhibition of aptamer binding, % at 10 µM | AID 488847 | 330,000 tested, 0.59% active;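 active = inhibition of aptamer binding above 40%, roughly 3 SD of noise, on plates passing a quality check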;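 note: median bead fluorescence of bound FAM aptamer so fluorescent compounds give negative values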
Target sequence (P25098 whole entry, looked up): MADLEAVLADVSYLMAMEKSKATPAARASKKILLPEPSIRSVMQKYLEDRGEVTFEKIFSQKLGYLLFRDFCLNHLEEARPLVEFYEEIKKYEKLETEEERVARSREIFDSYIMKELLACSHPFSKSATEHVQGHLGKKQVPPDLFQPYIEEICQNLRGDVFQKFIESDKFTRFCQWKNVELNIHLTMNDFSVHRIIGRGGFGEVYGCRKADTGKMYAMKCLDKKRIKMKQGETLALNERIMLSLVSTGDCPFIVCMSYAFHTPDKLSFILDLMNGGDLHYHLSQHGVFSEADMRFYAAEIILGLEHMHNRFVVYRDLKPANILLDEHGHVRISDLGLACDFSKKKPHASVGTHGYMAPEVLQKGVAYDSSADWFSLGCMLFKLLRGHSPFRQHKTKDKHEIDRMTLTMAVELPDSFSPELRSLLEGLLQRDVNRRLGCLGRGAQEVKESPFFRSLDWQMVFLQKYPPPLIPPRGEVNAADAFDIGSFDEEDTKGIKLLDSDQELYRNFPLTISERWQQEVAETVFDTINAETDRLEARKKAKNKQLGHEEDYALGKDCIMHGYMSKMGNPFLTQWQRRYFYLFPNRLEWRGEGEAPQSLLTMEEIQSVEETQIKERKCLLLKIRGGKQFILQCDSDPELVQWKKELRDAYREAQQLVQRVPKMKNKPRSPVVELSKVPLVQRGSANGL
Myeloid diff 2 – myeloid differentiation induction; 360,000 tested, 1% active; ER-HoxA9 myeloid progenitors, lysozyme-GFP differentiation, flow cytometry; calls only at 10 µM; AID 624256;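 active = normalized GFP-positive differentiation at or above the plate's own cutoff, the solvent-only control mean plus 3 SD; inconclusive = no clear call, values can overlap the other calls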;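 note: cells exposed to compound for four days before flow analysis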
Rin1-Abl PPI inh – inhibitors of human Rin1-Abl protein interaction. 360,000 tested, 0.4% active. inhibition, % at 7.35 µM. AID 588664. P00519+Q13671. TR-FRET Rin1/Abl binding, biochemical; in the data active = inhibition above about 5%, passing the limit was not always enough
T cell HTS – T cell immune modulators affecting CD8 T cell-vesicle binding; AID 2052; 330,000 tested, 0.068% active; 2C CD8+ T cell-vesicle binding, flow cytometry; active compounds read low; response (vesicle binding), % at 7 µM;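 active = response, share of CD8 T cells binding vesicles, and their 90th percentile fluorescence all below set limits, cut at about 80% in these data, passing the limit was not always enough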;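 note: values below 100% mean blocked vesicle binding to the CD8+ T cells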
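Assay system: 2C TCR transgenic mouse naive CD8+ T cells, MACS-purified | Read-out: CD8+ gate FL2 mean fluorescence as % of same-row positive control | Signal: High-throughput flow cytometry with anti-B7-1 and anti-CD8 staining | Timing: Binding step 1.5 h, 37 °C, antibody labelling 20 min, ice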
SKN-1 inh – blocks SKN-1 activity in C. elegans | C. elegans VP596 Pgst-4::GFP/RFP ratio, acrylamide-induced, 24 h | inhibition, % at 21.8 µM | 360,000 tested, 0.49% active;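 active = interference check ratio from 0.5 to 1.5 plus GFP to RFP signal ratio inhibition reaching or exceeding a fixed threshold, cut at about 30% in these data, passing the limit was not always enough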
Rce1 inhib – blocks yeast Ras-converting enzyme. AID 2563. 290,000 tested, 0.27% active. calls only. Q03530. yeast membranes, quenched prenylated peptide cleavage fluorescence;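 active = fall in fluorescence gain of 50% or more versus controls, with final raw signal at or below 3038400; inconclusive = same 50% fall but final raw signal above 3038400; inactive = fall in fluorescence gain under 50%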
Rin1 Abl conf – Rin1-Abl interaction inhibition confirmation. 1,300 tested, 49% active. inhibition, % at 7.35 µM. TR-FRET Rin1-Abl binding, purified proteins. shares compounds with Rin1-Abl PPI inh
GFP quencher – counter-screen for Rin1-Abl inhibitors: GFP fluorescence quenchers | inhibitors/quenchers counterscreen | shares compounds with Rin1-Abl PPI inh | AID 602125 | inhibition, % at 6.75 µM | 1,300 tested, 8.5% active;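 note: ABL1-eGFP fusion protein alone without its partner RIN1-SBP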
GFP quench dose – GFP fluorescence interference dose response | shares compounds with Rin1-Abl PPI inh | GFP fluorescence interference/quenching counterscreen | IC50, µM | 230 tested, under 10 active; call rule not given here;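 note: ABL1-eGFP fusion protein alone without its RIN1 binding partner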
Of the large screens only hits and unclear results are named; the others gave an inactive call (follow-up assays come after a bar, where shown). Cut-off read from the data, not from the text of the source, unless noted: active = inhibition above about 6.5%; inactive = the rest.

COc1ccc(Cl)cc1NC(=O)/C=C\C(=O)O	Rin1-Abl PPI inh 5.4 | Rin1 Abl conf inactive | GFP quencher inactive
COc1ccccc1NCC(=O)Nc1cc(S(=O)(=O)N2CCOCC2)ccc1N1CCOCC1	Rin1-Abl PPI inh 9.2 | Rin1 Abl conf 8.2 | GFP quencher inactive
O=C(Nc1ccc(Oc2ccccc2)cc1)C1CCN(c2c3c(nc4ncnn24)CCC3)CC1	Rin1-Abl PPI inh 6.0 | Rin1 Abl conf 12 | GFP quencher inactive
Cc1cc2cc(CNC(=O)c3ccc(S(=O)(=O)N4CCOCC4)cc3)ccc2n1C	none
CC(C)CNC(=O)NC1(C(F)(F)F)Oc2ccccc2O1	none
Cc1ccc(C(=O)NCc2ccncc2)cc1S(=O)(=O)Nc1cccc(C)c1C	Rin1-Abl PPI inh 15 | Rin1 Abl conf inactive | GFP quencher inactive
COc1ccccc1N1CCN(Cc2ccc(O)c3ncccc23)CC1	Myeloid diff 2 inconclusive, Rin1-Abl PPI inh 18 | Rin1 Abl conf inactive | GFP quencher inactive
CCCCN(C(=O)CCC(=O)Nc1cc(C)on1)C(C(=O)NC1CCCC1)c1cccc(OC)c1 (centres undefined)	none
COC(=O)C1=C(C)N(C)C(=O)NC1c1cc2c(cc1[N+](=O)[O-])OCO2 (centres undefined)	Rin1-Abl PPI inh 15.4 | Rin1 Abl conf 11.1 | GFP quencher inactive
COc1ccc2[nH]c(=O)c(CN(CC3CCCO3)S(=O)(=O)c3ccccc3)cc2c1 (centres undefined)	none
Cc1c(CCC(=O)NCCCn2ccnc2)c(=O)oc2cc3oc4c(c3cc12)CCCC4	none
C=CCOC(=O)Nc1nc(CCNC(=O)OCc2ccccc2)c(C(=O)O)s1	none (no result: GRK2 inh, Rin1-Abl PPI inh, T cell HTS, Rce1 inhib)
O=c1cc(CO)oc(CN2CCN(CCO)CC2)c1O	Rin1-Abl PPI inh 6.5 | Rin1 Abl conf inactive | GFP quencher inactive
COC(=O)c1ccccc1NC(=O)CSc1nnc(-c2ccncc2)o1	Rin1-Abl PPI inh 16 | Rin1 Abl conf 16 | GFP quencher inactive
CC(C)(C)NS(=O)(=O)c1ccc(CCC(=O)N2CCCC2)cc1	none
CN(C)c1ccc(O)c2c1CC1CC3[C@@H](N(C)C)C(=O)C(C(N)=O)C(=O)[C@]3(O)C(=O)C1C2=O (some centres undefined)	Rin1-Abl PPI inh 13.4 (no result: Rce1 inhib) | Rin1 Abl conf 7.8 | GFP quencher inactive
CCC(=O)Nc1ccc(C(=O)CN2CCC(C)CC2)cc1	none (no result: Myeloid diff 2, Rin1-Abl PPI inh, SKN-1 inh)
CN(CCc1ccccc1)C(=O)c1ccc(NC(=O)Cc2ccc(NC(=O)C3CCN(C(=O)C4CCCCC4)CC3)cc2)cc1	Rin1-Abl PPI inh 30.6 (no result: GRK2 inh, T cell HTS, Rce1 inhib) | Rin1 Abl conf 30.2 | GFP quencher inactive | GFP quench dose inactive
COC(=O)C1CCN(C(=O)COC(=O)Cc2c[nH]c3ccccc23)CC1	Rin1-Abl PPI inh 5.2 | Rin1 Abl conf inactive | GFP quencher inactive
CN(C)S(=O)(=O)NCC1CCCN(Cc2ccc(-c3ccccc3)cc2)C1 (centres undefined)	none
CCN(CC)c1ccc(N=Cc2ccc(N(CC)CC)cc2O)cc1	Rin1-Abl PPI inh 11.2 | Rin1 Abl conf inactive | GFP quencher inactive
CCN1CCCC1CNC(=O)C1CCN(C(=O)c2cc3sccc3n2Cc2ccc(F)cc2)CC1 (centres undefined)	none
COc1ccc(C)cc1NC(=O)CN(C)C1CCCCC1	Rin1-Abl PPI inh 15 | Rin1 Abl conf inactive | GFP quencher inactive
COc1ccc(C(CNC(=O)c2cccc(S(=O)(=O)NCc3ccccc3)c2)N(C)C)cc1 (centres undefined)	none
CCOc1ccc(CNC(=O)CCn2c(=O)oc3ccccc32)cc1OC	none
O=C(NCCC(=O)N(CCc1ccccc1)Cc1ccccc1)c1ccc(Br)cc1	none
C=CCSc1ncnc2c1oc1nc3c(cc12)COC(C)(C)C3	none
CCn1c(SCC(=O)Nc2cc(C)on2)nc2c(c1=O)SCC2	none
CC1OC(Oc2c(-c3cc(O)c(O)c(O)c3)oc3cc(O)cc(O)c3c2=O)C(O)C(O)C1O (centres undefined)	Rin1-Abl PPI inh 42.3 (no result: GRK2 inh, T cell HTS) | Rin1 Abl conf 45.0 | GFP quencher 14.9
CC(C)N1CC(C(=O)Nc2ccc(Cl)c([N+](=O)[O-])c2)CC1=O (centres undefined)	none
COc1ccc(Br)cc1CN(C)C(=O)c1ccccc1OCc1c(C)noc1C	Rin1-Abl PPI inh 9.0 | Rin1 Abl conf inactive | GFP quencher inactive
COc1ccc(/C=C2\C(=O)N(Cc3ccc(F)cc3)CC(=O)N2Cc2ccccc2)cc1	none
CC(=O)N1CN(C2CC(C)(C)NC(C)(C)C2)Cc2c1sc1c2CCCC1	none
O=C(O)c1ccc(COc2ccccc2Cl)cc1	Rin1-Abl PPI inh 5.0 | Rin1 Abl conf inactive | GFP quencher inactive
O=C1CCCC(O)=C1N=Nc1ccc(C(=O)O)cc1	Rin1-Abl PPI inh 6.7 | Rin1 Abl conf inactive | GFP quencher inactive
Cc1cc(C)cc(OCC(=O)OCC(=O)N(CC(C)C)c2c(N)n(Cc3ccccc3)c(=O)[nH]c2=O)c1	none
CCOc1ccc(/C=C/C(=O)N2CCOCC2)cc1OC	none
Cc1ccccc1C(=O)NC(CC(C)C)C(=O)NCC(C)(C)N1CCOCC1 (centres undefined)	none (no result: Rce1 inhib)
CCOC(=O)CSc1nc2cc(C(=O)N3CCCC3)ccc2c(=O)n1Cc1ccccc1	none
Cc1ccc[n+](CC(=O)N2CCCCC2)c1C	none
CCCn1c2ccccc2c2nnc(SCc3[nH]c(=O)[nH]c3C(=O)CCCCC(=O)OCC)nc21	Rin1-Abl PPI inh 51.6 | Rin1 Abl conf 55.7 | GFP quencher inactive | GFP quench dose inactive
Cn1c(CNC(=O)c2ccc3c(c2)OCO3)nnc1SCC(=O)Nc1ccccc1F	none
O=C(NC1CCCCC1)c1cccnc1C(=O)O	Rin1-Abl PPI inh 5.9 | Rin1 Abl conf inactive | GFP quencher inactive
CC(C(=O)O)n1c(-c2ccn[nH]2)n[nH]c1=S (centres undefined)	none
CN(C(=O)c1ccc(NC(=O)C2CCCN(C(=O)OC(C)(C)C)C2)cc1)C1CCCCC1 (centres undefined)	none (no result: Rce1 inhib)
O=C(CCn1c(=O)oc2ccccc21)NC1=NCCS1	Rin1-Abl PPI inh 10.0 | Rin1 Abl conf inactive | GFP quencher inactive
CCN(CC)c1cc(-c2ccccc2)ncn1	Rin1-Abl PPI inh 7.6 | Rin1 Abl conf inactive | GFP quencher inactive
